Published values collected from several papers.
Values after ≈ are worked out from the molar mass of the structure shown.

| SMILES | target or system | assay | system | setting | quantity | result |
| --- | --- | --- | --- | --- | --- | --- |
| CC[C@H](C)[C@H](NC(C)=O)C(=O)N[C@H]1CSSC[C@@H](C(=O)N[C@H](C(N)=O)[C@@H](C)O)NC(=O)[C@H](CCCNC(=N)N)NC(=O)[C@H](Cc2c[nH]cn2)NC(=O)[C@@](C)(CC)NC(=O)CNC(=O)[C@H](Cc2c[nH]c3ccccc23)NC(=O)[C@H](CC(=O)O)NC(=O)[C@H](CCC(N)=O)NC(=O)[C@H](Cc2c[nH]c3ccccc23)NC(=O)[C@H](C(C)C)NC1=O | – | – | PBS | pH 7.4 | solubility | 3600 µg/mL (≈ 2190 µM) |
| CC[C@@H]1CN2CCc3c([nH]c4cccc(OC)c34)[C@H]2C[C@@H]1/C(=C\OC)C(=O)OC | dog Hepatocyte | metabolic stability | hepatocytes | – | half-life | > 2 h |
| C#Cc1ccc2c(c1)C(c1ccccn1)=NCc1c(-c3cnco3)ncn1-2.Cl | – | – | water | 10 min, 37 °C | kinetic solubility | 2400 µg/mL |
| Cc1ncc(C)n2nc(/C=C/c3nc(N4CCCC4)cc(N4CCOCC4)n3)nc12 | – | – | male beagle dog, plasma | oral, 0.3 mg/kg | bioavailability | 42% |
| COc1ccc2[nH]cc(CCN(C)C)c2c1 | – | potentiometric | water | – | pKa | 9.1 |
| CC1(C)CC(NC(=O)C(=O)Nc2ccc(Cl)cc2)CC(C)(C)N1 | Cf2Th-CCR5 | cell growth or viability, MTS | – | 48 h | CC50 | > 100 µM |
| N[C@@H]1C[C@H]1c1ccccc1 (racemic) | Cytochrome P450 2A6 (CYP2A6, Homo sapiens, UniProt P11509) | enzyme activity, inhibitor, fluorescence | – | – | IC50 | 0.49 µM |
| CCN(CC)CCO[C@H]1CC[C@@]2(C)C(=CC[C@@H]3[C@@H]2CC[C@]2(C)C(=O)CC[C@@H]32)C1 | MA104 | cell growth or viability, MTS | – | 24 h | CC50 | 219 µM |
| CC[C@H](C)[C@H](NC(=O)[C@H](CCCNC(=N)N)NC(=O)[C@H](CCC(=O)O)NC(C)=O)C(=O)N[C@H]1CSSC[C@@H](C(=O)N[C@H](C(N)=O)[C@@H](C)O)NC(=O)[C@H](CCCNC(=N)N)NC(=O)[C@H](Cc2c[nH]cn2)NC(=O)[C@H](Cc2cccc3ccccc23)NC(=O)CNC(=O)[C@H](Cc2c[nH]c3ccccc23)NC(=O)[C@H](CC(=O)O)NC(=O)[C@H](CCC(N)=O)NC(=O)[C@H](Cc2c[nH]c3ccccc23)NC(=O)[C@H](C(C)C)NC1=O | – | – | PBS | pH 7.4 | solubility | 380 µg/mL (≈ 188 µM) |
